ChEMBL document CHEMBL1144351, “Synthesis, structure-activity relationship, and receptor pharmacology of a new series of quinoline derivatives acting as selective, noncompetitive mGlu1 antagonists” (J Med Chem, 2005)

Legend:
[1] = target: Metabotropic glutamate receptor 1 (Homo sapiens, UniProt Q13255); test: Inhibitory concentration against human metabotropic glutamate receptor
Outline: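 Human mGlu1a receptor stably expressed in L929sA cells grown in GlutaMAX1 medium with 10% heat-inactivated dialyzed fetal calf serum, streptomycin and penicillin. Antagonism of receptor activation was read as intracellular Ca2+ response on a fluorometric imaging plate reader. IC50 is the mean of two or three independent experiments.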

[2] = target: Metabotropic glutamate receptor 1 (Rattus norvegicus, UniProt P23385); test: Inhibitory concentration against rat metabotropic glutamate receptor 1
Sequence of Metabotropic glutamate receptor 1 (Rattus norvegicus, UniProt P23385) (P23385 whole entry): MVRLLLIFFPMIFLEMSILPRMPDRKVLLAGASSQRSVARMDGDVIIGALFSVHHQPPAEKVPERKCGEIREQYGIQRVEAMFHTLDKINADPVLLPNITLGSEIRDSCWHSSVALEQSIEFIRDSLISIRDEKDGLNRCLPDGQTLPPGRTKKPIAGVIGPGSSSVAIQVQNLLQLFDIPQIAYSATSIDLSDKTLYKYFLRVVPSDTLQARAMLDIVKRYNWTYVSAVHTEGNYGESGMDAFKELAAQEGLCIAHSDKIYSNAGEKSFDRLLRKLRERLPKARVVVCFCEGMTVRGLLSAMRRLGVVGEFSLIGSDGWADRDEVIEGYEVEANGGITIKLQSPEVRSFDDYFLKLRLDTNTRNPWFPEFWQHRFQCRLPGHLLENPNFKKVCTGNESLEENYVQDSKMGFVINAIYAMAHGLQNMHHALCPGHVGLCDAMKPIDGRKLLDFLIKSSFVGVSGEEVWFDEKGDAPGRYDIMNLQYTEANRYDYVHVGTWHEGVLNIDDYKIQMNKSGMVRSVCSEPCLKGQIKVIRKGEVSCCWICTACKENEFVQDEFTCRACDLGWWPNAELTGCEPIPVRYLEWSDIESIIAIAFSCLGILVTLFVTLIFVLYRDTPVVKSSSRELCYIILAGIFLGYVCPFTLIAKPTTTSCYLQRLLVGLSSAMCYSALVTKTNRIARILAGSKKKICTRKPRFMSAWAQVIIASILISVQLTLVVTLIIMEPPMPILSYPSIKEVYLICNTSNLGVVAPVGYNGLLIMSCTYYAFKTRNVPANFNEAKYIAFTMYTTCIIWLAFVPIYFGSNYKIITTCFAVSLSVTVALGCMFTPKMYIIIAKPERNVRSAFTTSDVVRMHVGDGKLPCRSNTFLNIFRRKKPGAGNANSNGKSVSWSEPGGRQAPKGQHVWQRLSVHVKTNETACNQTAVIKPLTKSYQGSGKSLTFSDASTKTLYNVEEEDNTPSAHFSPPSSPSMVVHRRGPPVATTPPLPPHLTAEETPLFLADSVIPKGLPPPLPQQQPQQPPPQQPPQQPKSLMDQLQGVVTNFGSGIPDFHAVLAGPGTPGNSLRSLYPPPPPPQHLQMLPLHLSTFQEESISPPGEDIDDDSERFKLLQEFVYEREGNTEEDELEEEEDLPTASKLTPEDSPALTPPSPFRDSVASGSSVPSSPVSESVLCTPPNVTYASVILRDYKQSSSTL
Outline: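 Rat mGlu1a stably expressed in CHO-dhfr- cells grown in DMEM/GlutaMAX1 with 10% heat-inactivated dialyzed fetal calf serum, 0.4 mM L-proline and antibiotics. Inhibition of receptor activation was measured as intracellular Ca2+ rise on a fluorometric imaging plate reader. IC50 is the mean of two or three independent experiments.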

[3] = Total plasma clearance in rat after the single intravenous administration at 2.5 mg/kg; format: ADME, organism-based; design: dose 2.5 mg/kg, route intravenous
Outline: (§1)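 Rats received a single intravenous 2.5 mg/kg dose. Plasma kinetics were followed to derive elimination half-life and total plasma clearance.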

[4] = Half life in rat after the single intravenous administration at 2.5 mg/kg; format: ADME, organism-based; design: dose 2.5 mg/kg, route intravenous; settings: in vivo; outline: as §1

Sequence of Metabotropic glutamate receptor 1 (Homo sapiens, UniProt Q13255) (Q13255 whole entry): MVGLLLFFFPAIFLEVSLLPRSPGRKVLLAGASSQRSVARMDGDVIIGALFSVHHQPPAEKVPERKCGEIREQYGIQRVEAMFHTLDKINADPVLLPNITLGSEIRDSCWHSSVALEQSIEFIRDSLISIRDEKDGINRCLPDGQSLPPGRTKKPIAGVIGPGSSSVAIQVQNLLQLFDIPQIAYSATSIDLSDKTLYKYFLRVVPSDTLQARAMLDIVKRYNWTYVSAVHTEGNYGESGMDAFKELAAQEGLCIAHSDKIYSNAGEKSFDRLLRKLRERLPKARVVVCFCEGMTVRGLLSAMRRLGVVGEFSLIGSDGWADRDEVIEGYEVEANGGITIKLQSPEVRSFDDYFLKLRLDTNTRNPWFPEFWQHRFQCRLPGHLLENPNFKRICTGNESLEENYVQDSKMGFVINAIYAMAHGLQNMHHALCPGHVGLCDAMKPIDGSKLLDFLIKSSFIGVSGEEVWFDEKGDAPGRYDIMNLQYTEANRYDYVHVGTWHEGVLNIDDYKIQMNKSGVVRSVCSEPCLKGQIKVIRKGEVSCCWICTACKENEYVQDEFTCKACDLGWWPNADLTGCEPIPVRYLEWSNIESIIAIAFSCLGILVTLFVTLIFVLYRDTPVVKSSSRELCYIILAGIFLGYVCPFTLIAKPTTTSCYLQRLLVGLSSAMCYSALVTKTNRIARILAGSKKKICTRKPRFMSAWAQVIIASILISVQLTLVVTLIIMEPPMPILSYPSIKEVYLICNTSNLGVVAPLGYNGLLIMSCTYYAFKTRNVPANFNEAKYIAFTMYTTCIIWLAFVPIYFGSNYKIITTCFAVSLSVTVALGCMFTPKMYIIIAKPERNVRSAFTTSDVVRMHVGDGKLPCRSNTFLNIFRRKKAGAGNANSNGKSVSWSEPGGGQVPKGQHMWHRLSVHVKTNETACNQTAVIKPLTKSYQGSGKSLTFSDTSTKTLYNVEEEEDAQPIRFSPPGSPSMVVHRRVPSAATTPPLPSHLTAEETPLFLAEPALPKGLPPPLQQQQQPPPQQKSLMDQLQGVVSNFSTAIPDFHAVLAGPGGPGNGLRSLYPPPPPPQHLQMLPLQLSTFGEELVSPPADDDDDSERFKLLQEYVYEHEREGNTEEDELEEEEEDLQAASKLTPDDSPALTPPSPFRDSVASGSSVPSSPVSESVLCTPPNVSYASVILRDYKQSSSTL

Row | Structure (SMILES) | IC50 [1] | IC50 [2] | clearance [3] | half-life [4]
1 | CO[C@H]1CC[C@@H](C(=O)c2ccc3nc4c(cc3c2)CCCN4C)CC1 | 29 nM |  |  | 
2 | CCc1cc2cc(C(=O)CCc3ccccc3)ccc2nc1C | > 10000 nM | 230 nM |  | 
3 | CCc1cc2cc(C(=O)Cc3cccc(OC)c3)ccc2nc1C |  | 435 nM |  | 
4 | CCc1cc2cc(C(=O)Cc3ccc(N(C)C)cc3)ccc2nc1C |  | 645 nM |  | 
5 | CCc1cc2cc(C(=O)C3CCC(OC)CC3)ccc2nc1-c1cccs1 (configuration not stated) |  | 3310 nM |  | 
6 | CCCc1ccc2cc(C(=O)[C@H]3CC[C@@H](OC)CC3)ccc2n1 | 3 nM |  |  | 
7 | CCc1cc2cc(C(=O)Cc3ccc(OC)c(OC)c3)ccc2nc1C |  | > 10000 nM |  | 
8 | CCc1cc2cc(C(=O)C3CCC(O)CC3)ccc2nc1C (configuration not stated) | 80 nM |  |  | 
9 | O=C(Cc1ccccc1)c1ccc2cc3c(nc2c1)OCCC3 |  | 8300 nM |  | 
10 | CO[C@H]1CC[C@@H](C(=O)c2ccc3nc4c(cc3c2)CCC4)CC1 | 0.56 nM |  |  | 
11 | CCc1cc2cc(C(=O)[C@H]3CC[C@@H](OC)CC3)ccc2nc1F | 9 nM |  |  | 
12 | CCc1cc2cc(C(=O)C3CCC(OC)CC3)ccc2nc1-c1nccs1 (configuration not stated) |  | > 10000 nM |  | 
13 | CCc1cc2cc(C(=O)C3CCC(OC)CC3)ccc2nc1CC (stereo in doubt; cis) | 8 nM |  |  | 

More lines, in order of falling IC50 [2], values ahead:

Row | IC50 [1] | IC50 [2] | clearance [3] | half-life [4] | Structure (SMILES)
14 |  | 126 nM |  |  | CCc1cc2cc(C(=O)C34CC5CC(CC(C5)C3)C4)ccc2nc1C
15 | 16 nM | 125 nM |  |  | C[C@H]1CC[C@@H](C(=O)c2ccc3nc4c(cc3c2)CCCCC4)CC1
16 | 160 nM | 85 nM |  |  | O=C(CCc1ccccc1)c1ccc2nc3c(cc2c1)CCCO3
17 | 18 nM | 80 nM |  |  | CO[C@H]1CC[C@@H](C(=O)c2ccc3nc4c(cc3c2)CCCCC4)CC1
18 | 450 nM | 45 nM |  |  | CCc1cc2cc(C(=O)[C@H]3CC[C@@H](OC)CC3)ccc2n2nnnc12
19 | 106 nM | 45 nM |  |  | CO[C@H]1CC[C@@H](C(=O)c2ccc3nc4c(cc3c2)CCCO4)CC1 (stereo in doubt; form 2)
20 | 51 nM | 10 nM |  |  | CCc1cc2cc(C(=O)Cc3ccccc3)ccc2nc1C
21 | 74 nM | 7 nM |  |  | O=C(Cc1ccsc1)c1ccc2nc3c(cc2c1)CCCO3
22 | 14 nM | 6 nM |  |  | O=C(Cc1ccccc1)c1ccc2nc3c(cc2c1)CCCO3
23 | 0.55 nM | 3 nM | 91.7 mL/min/kg | 19.2 min | CO[C@H]1CC[C@@H](C(=O)c2ccc3nc4c(cc3c2)CCCO4)CC1 (stereo in doubt; form 1)
24 | 2 nM | 2 nM |  |  | CO[C@H]1CC[C@@H](C(=O)c2ccc3nc4c(cc3c2)CCS4)CC1
